Test results: ChEMBL document CHEMBL1146117, “Inhibitors of human mitotic kinesin Eg5: characterization of the 4-phenyl-tetrahydroisoquinoline lead series” (Bioorg Med Chem Lett, 2006)

How the values were obtained:
A2780 [1] = test: Antiproliferative activity against human A2780 cells; format: functional, cell-based
Outline: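 A2780 ovarian carcinoma cells were exposed to compound for 72 h. IC50 derived from dose–response curves of triplicate data points, reported as the mean ± SD of three independent experiments.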

[2] = molecular target: T1, Kinesin-like protein KIF11 (Homo sapiens, UniProt P52732); test: Inhibition of Eg5 by ATPase assay; format: functional
T1 sequence (P52732 whole entry): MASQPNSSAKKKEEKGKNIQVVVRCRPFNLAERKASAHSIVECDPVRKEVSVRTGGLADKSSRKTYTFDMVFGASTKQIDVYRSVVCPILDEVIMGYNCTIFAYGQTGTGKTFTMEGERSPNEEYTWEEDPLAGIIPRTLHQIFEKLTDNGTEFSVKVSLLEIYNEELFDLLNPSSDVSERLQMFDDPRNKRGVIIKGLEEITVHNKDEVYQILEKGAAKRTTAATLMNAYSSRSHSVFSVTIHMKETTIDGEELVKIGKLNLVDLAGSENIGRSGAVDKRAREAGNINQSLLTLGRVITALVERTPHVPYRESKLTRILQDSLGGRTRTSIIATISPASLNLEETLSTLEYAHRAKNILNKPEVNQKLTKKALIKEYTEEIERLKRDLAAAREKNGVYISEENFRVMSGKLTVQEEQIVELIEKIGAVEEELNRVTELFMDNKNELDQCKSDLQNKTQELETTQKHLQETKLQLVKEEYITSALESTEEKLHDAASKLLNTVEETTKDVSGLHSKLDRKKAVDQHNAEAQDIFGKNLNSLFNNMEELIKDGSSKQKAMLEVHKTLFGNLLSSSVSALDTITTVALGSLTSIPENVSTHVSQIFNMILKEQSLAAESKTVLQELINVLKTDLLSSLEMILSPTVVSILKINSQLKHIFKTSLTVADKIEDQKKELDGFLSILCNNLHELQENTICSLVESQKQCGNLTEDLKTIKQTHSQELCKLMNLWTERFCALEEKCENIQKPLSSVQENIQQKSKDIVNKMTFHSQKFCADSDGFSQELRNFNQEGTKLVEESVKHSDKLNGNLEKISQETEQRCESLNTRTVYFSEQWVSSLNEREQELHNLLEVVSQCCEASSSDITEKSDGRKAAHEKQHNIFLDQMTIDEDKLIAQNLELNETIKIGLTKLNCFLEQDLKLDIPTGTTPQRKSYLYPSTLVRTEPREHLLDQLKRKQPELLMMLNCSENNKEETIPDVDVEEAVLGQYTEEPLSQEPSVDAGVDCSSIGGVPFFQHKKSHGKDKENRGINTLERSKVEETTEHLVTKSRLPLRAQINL
Outline: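 Eg5 motor-domain protein ATPase activity read with a Kinase-Glo luminescent ATP kit. IC50 taken from dose–response curves of triplicate data points. Values are means ± SD of three independent experiments.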

A2780 [3] = test: Cell cycle arrest in A2780 cells by accumulation at S phase at 0.1 uM; format: functional, Homo sapiens
Outline: (§1)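 A2780 cells were treated for 17 h at 0.257 or 0.328 µM, with nocodazole 0.1 µM as positive control and DMSO 0.08% as negative control. Cell-cycle profile (% G1, S, G2+M) and mitotic index (% cells in M phase) were quantified by flow cytometry.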

A2780 [4] = test: Cell cycle arrest in A2780 cells by accumulation at G2/M phase at 0.1 uM; format: functional, Homo sapiens; outline: as §1
A2780 [5] = test: Mitotic index in A2780 cells at M phase at 0.1 uM; format: functional, Homo sapiens; outline: as §1
A2780 [6] = test: Cell cycle arrest in A2780 cells by accumulation at G1 phase at 0.1 uM; format: functional, Homo sapiens; outline: as §1

SMILES	IC50 (A2780 [1])	IC50 [2]	also measured
CCN1Cc2c(ccc(C)c2C)C(c2ccccc2)C1 (stereo not given)	5300 nM	25200 nM	–
Cc1ccc2c(c1C)CNCC2c1ccccc1 (stereo not given)	9040 nM	8330 nM	–
Cc1ccc2c(c1C)CN(C(=O)N1CCCCC1)CC2c1ccccc1 (stereo not given)	2830 nM	12800 nM	–
Cc1ccc2c(c1C)CN(CCCN)CC2c1ccccc1 (stereo not given)	2420 nM	3060 nM	–
Cc1ccc2c(c1C)CN(S(C)(=O)=O)CC2c1ccccc1 (stereo not given)	–	> 25000 nM	–
Cc1ccc2c(c1C)CN(C(=O)N(C)C)CC2c1ccccc1 (stereo not given)	1200 nM	2750 nM	–
CCOC(=O)N1Cc2c(ccc(C)c2C)C(c2ccccc2)C1 (stereo not given)	–	> 25000 nM	–
CN(C)C(=O)N1Cc2ccccc2C(c2cccc(O)c2)C1 (stereo not given)	–	> 25000 nM	–
Cc1ccc2c(c1C)CN(CCN)CC2c1ccccc1 (stereo not given)	2310 nM	2270 nM	–
Cc1ccc2c(c1C)CN(C(N)=O)CC2c1ccccc1 (stereo not given)	–	> 25000 nM	–
CN(C)C(=O)N1Cc2cc(I)ccc2C(c2cccc(O)c2)C1 (stereo not given)	363 nM	317 nM	–
Cc1ccc2c(c1C)CN(C(=O)N(C)C)CC2c1ccc(O)cc1 (stereo not given)	–	> 25000 nM	–
Cc1ccc2c(c1)CN(C(=O)N(C)C)CC2c1cccc(O)c1 (stereo not given)	851 nM	595 nM	–
COC(=O)Nc1nc2cc(C(=O)c3cccs3)ccc2[nH]1 [NOCODAZOLE]	–	–	Activity (A2780 [3]): 15.7%; Activity (A2780 [4]): 62.1%; Activity (A2780 [5]): 23.7%; Activity (A2780 [6]): 12%

The next lines start with results.

IC50 (A2780 [1])	IC50 [2]	SMILES	also measured
3440 nM	1270 nM	CN(C)C(=O)N1Cc2c(ccc(Cl)c2Cl)C(c2cccc(O)c2)C1 (stereo not given)	–
376 nM	306 nM	Cc1ccc2c(c1C)CN(C(=O)N(C)C)CC2c1cccc(O)c1 (stereo not given)	–
2050 nM	4710 nM	Cc1cccc2c1CN(C(=O)N(C)C)CC2c1cccc(O)c1 (stereo not given)	–
235 nM	639 nM	CN(C)C(=O)N1Cc2c(ccc3c2OCC3)C(c2cccc(O)c2)C1 (stereo not given)	–
–	> 25000 nM	CN(C)C(=O)N1Cc2c(F)cccc2C(c2cccc(O)c2)C1 (stereo not given)	–
332 nM	1780 nM	COc1cccc2c1CN(C(=O)N(C)C)CC2c1cccc(O)c1 (stereo not given)	–
186 nM	344 nM	CCc1cccc2c1CN(C(=O)N(C)C)CC2c1cccc(O)c1 (stereo not given)	–
879 nM	808 nM	CN(C)C(=O)N1Cc2cc(Br)ccc2C(c2cccc(O)c2)C1 (stereo not given)	–
